From ChEMBL document CHEMBL5303300, “EUbOPEN Chemogenomics Library - Multiplex” (2023)
Several values for one entry are separate records, joined by “and”; a condition that tells them apart may be missing. Identical values can stand only once.

Tested on: U2OS
Experiment: Multiplex assay against U2OS
Assay type: toxicity, cell-based
Settings: human, number of replicates 2
In short: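 Cells stained live at seeding with Hoechst33342, BioTracker Green Microtubule Cytoskeleton Dye, MitoTracker Red and Annexin V Alexa Fluor 680 were imaged on a CQ1 microscope at 37°C and 5% CO2 after compound addition. Their classification by CellPathfinder machine-learning gating ran from Hoechst high-intensity objects versus normal cells, to healthy, pyknosed or fragmented nuclei among normal cells, to mitotic or apoptotic among pyknosed cells. Tubulin, mitochondrial-mass and membrane-permeability phenotypes are per cents of healthy-nucleus cells.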

[1] = 12 h, 1 µM, compound concentration 1 uM
[2] = 12 h, 10 µM, compound concentration 10 uM
[3] = 24 h, 1 µM, compound concentration 1 uM
[4] = 24 h, 10 µM, compound concentration 10 uM
[5] = 48 h, 1 µM, compound concentration 1 uM
[6] = 48 h, 10 µM, compound concentration 10 uM

## CS(=O)(=O)c1ccc(C(=O)Nc2cc(F)cc(COc3ccc(Br)cc3CN3CC[C@H](O)C3)c2)c(Cl)c1.O=CO
[1]
  Population Healthy Nuclei (%): 64% and 82%
  Population Hoechst High Intensity Objects (%): 0%
  Population Mitotic Cells (%): 20% and 12%
  Population Pyknosed Nuclei (%): 8% and 13%
[2]
  Population Healthy Nuclei (%): 31% and 70%
  Population Hoechst High Intensity Objects (%): 0%
  Population Mitotic Cells (%): 44% and 57%
  Population Pyknosed Nuclei (%): 21% and 25%
[3]
  Population Healthy Nuclei (%): 82% and 53%
  Population Hoechst High Intensity Objects (%): 0%
  Population Mitotic Cells (%): 21% and 46%
  Population Pyknosed Nuclei (%): 15% and 20%
[4]
  Population Healthy Nuclei (%): 32% and 68%
  Population Hoechst High Intensity Objects (%): 0%
  Population Mitotic Cells (%): 20% and 26%
  Population Pyknosed Nuclei (%): 25% and 28%
[5]
  Population Healthy Nuclei (%): 57% and 85%
  Population Hoechst High Intensity Objects (%): 0%
  Population Mitotic Cells (%): 11% and 15%
  Population Pyknosed Nuclei (%): 18%
[6]
  Population Healthy Nuclei (%): 19% and 52%
  Population Hoechst High Intensity Objects (%): 0%
  Population Mitotic Cells (%): 12% and 9%
  Population Pyknosed Nuclei (%): 44% and 38%
